Experimental data as given in ChEMBL document CHEMBL1287787, “Design and synthesis of disubstituted thiophene and thiazole based inhibitors of JNK” (Bioorg Med Chem Lett, 2010).
Values belong to the compound of their own block, whether it stands above or below them.

Columns and labels:
[1] = target: Mitogen-activated protein kinase 8 (Homo sapiens, UniProt P45983); assay: Inhibition of recombinant JNK1 after 60 mins by TR-FRET assay
[2] = target: Mitogen-activated protein kinase 9 (Homo sapiens, UniProt P45984); assay: Inhibition of recombinant JNK2 after 60 mins by TR-FRET assay
[3] = target: T1, Mitogen-activated protein kinase 1 (Homo sapiens, UniProt P28482); assay: Inhibition of recombinant Erk2 after 60 mins by TR-FRET assay
[4] = test system: MDCK; assay: Efflux ratio of permeability from […] side in MDCK cells expressing p-gp after 120 mins; assay type: ADME, cell-based, Canis lupus familiaris; details: dog, 2 h
[5] = target: Mitogen-activated protein kinase 14 (Homo sapiens, UniProt Q16539); assay: Inhibition of recombinant p38alpha after 60 mins by TR-FRET assay
[6] = target: T2, Mitogen-activated protein kinase 10 (Homo sapiens, UniProt P53779); assay: Inhibition of recombinant JNK3 after 60 mins by TR-FRET assay
[7] = Metabolic stability in mouse liver microsomes assessed as compound remaining after 30 mins; assay type: ADME, Microsome; details: read-out: Stability
Procedure, shortened: (§1)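 Test compound incubated with mouse or human liver microsomes for 30 min. Read-out is the percent of parent compound remaining at the end of the incubation.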

[8] = Metabolic stability in human liver microsomes assessed as compound remaining after 30 mins; assay type: ADME, Microsome; details: read-out: Stability; procedure, shortened: as §1
[9] = Solubility of compound in Hank's buffered salt solution; assay type: physicochemical
[10] = test system: MDR1; assay: Permeability from apical to basolateral side of MDCK cells expressing MDR1 after 120 mins; assay type: ADME, cell-based, Canis lupus familiaris; details: dog, read-out: permeability
[11] = target: Serine/threonine-protein kinase PLK1 (Homo sapiens) (UniProt P53350); assay: Inhibition of PLK1 at 10 uM
[12] = target: Protein-tyrosine kinase 2-beta (Homo sapiens) (UniProt Q14289); assay: Inhibition of PTK2B at 10 uM
[13] = target: Tyrosine-protein kinase SYK (Homo sapiens) (UniProt P43405); assay: Inhibition of SYK at 10 uM
[14] = target: Platelet-derived growth factor receptor alpha (Homo sapiens) (UniProt P16234); assay: Inhibition of PDGFRA at 10 uM
[15] = target: Rho-associated protein kinase 2 (Homo sapiens) (UniProt O75116); assay: Inhibition of ROCK2 at 10 uM
[16] = target: Tyrosine-protein kinase Lck (Homo sapiens) (UniProt P06239); assay: Inhibition of LCK at 10 uM
[17] = target: Glycogen synthase kinase-3 beta (Homo sapiens) (UniProt P49841); assay: Inhibition of GSK3-beta at 10 uM
[18] = target: Serine/threonine-protein kinase MARK2 (Homo sapiens) (UniProt Q7KZI7); assay: Inhibition of MARK2 at 10 uM
[19] = target: Serine/threonine-protein kinase 16 (Homo sapiens) (UniProt O75716); assay: Inhibition of STK16 at 10 uM
[20] = target: T2, Mitogen-activated protein kinase 10; details: 10 uM
[21] = test system: RAF proto-oncogene serine/threonine-protein kinase (Homo sapiens), P04049 [Y340D,Y341D]; assay: Inhibition of RAF1 Y340D/Y341D mutant at 10 uM
[22] = target: Serine/threonine-protein kinase PAK 4 (Homo sapiens) (UniProt O96013); assay: Inhibition of PAK4 at 10 uM
[23] = target: Serine/threonine-protein kinase 3 (Homo sapiens) (UniProt Q13188); assay: Inhibition of STK3 at 10 uM
[24] = target: PI3-kinase p110-alpha/p85-alpha (Homo sapiens) (UniProt P27986+P42336); assay: Inhibition of PIK3CA/PIK3R1 at 10 uM; assay type: protein-complex assay
[25] = target: Aurora kinase A (Homo sapiens) (UniProt O14965); assay: Inhibition of AURKA at 10 uM
[26] = target: Receptor tyrosine-protein kinase erbB-4 (Homo sapiens) (UniProt Q15303); assay: Inhibition of ERBB4 at 10 uM
[27] = target: Serine/threonine-protein kinase PLK2 (Homo sapiens) (UniProt Q9NYY3); assay: Inhibition of PLK2 at 10 uM
[28] = target: cAMP-dependent protein kinase catalytic subunit alpha (Homo sapiens) (UniProt P17612); assay: Inhibition of PRKACA at 10 uM
[29] = target: Receptor-type tyrosine-protein kinase FLT3 (Homo sapiens) (UniProt P36888); assay: Inhibition of FLT3 at 10 uM
[30] = target: RAC-alpha serine/threonine-protein kinase (Homo sapiens) (UniProt P31749); assay: Inhibition of AKT1 at 10 uM
[31] = target: Protein kinase C beta type (Homo sapiens) (UniProt P05771); assay: Inhibition of PRKCB1 at 10 uM
[32] = target: Macrophage colony-stimulating factor 1 receptor (Homo sapiens) (UniProt P07333); assay: Inhibition of CSF1R at 10 uM
[33] = target: Dual specificity protein kinase CLK1 (Homo sapiens) (UniProt P49759); assay: Inhibition of CLK1 at 10 uM
[34] = target: Dual specificity tyrosine-phosphorylation-regulated kinase 1B (Homo sapiens) (UniProt Q9Y463); assay: Inhibition of DYRK1B at 10 uM
[35] = target: Receptor-interacting serine/threonine-protein kinase 2 (Homo sapiens) (UniProt O43353); assay: Inhibition of RIPK2 at 10 uM
[36] = target: Calcium/calmodulin-dependent protein kinase type II subunit alpha (Homo sapiens) (UniProt Q9UQM7); assay: Inhibition of CAMK2A at 10 uM
[37] = target: Cyclin-dependent kinase 1/cyclin B (Homo sapiens) (UniProt P06493+P14635+Q8WWL7+O95067); assay: Inhibition of CDK1/cyclin B at 10 uM; assay type: protein-complex assay
[38] = target: T1, Mitogen-activated protein kinase 1; assay: Inhibition of MAPK1 at 10 uM
[39] = target: Serine/threonine-protein kinase PLK3 (Homo sapiens) (UniProt Q9H4B4); assay: Inhibition of PLK3 at 10 uM
[40] = target: Dual specificity protein kinase TTK (Homo sapiens) (UniProt P33981); assay: Inhibition of TTK at 10 uM
[41] = target: Tyrosine-protein kinase JAK1 (Homo sapiens) (UniProt P23458); assay: Inhibition of JAK1 at 10 uM
[42] = target: Serine/threonine-protein kinase Chk1 (Homo sapiens) (UniProt O14757); assay: Inhibition of CHEK1 at 10 uM
[43] = target: Tyrosine-protein kinase ABL1 (Homo sapiens) (UniProt P00519); assay: Inhibition of ABL1 at 10 uM
[44] = target: Cyclin-dependent kinase 5/CDK5 activator 1 (Homo sapiens) (UniProt Q00535+Q15078); assay: Inhibition of CDK5/p25 at 10 uM; assay type: protein-complex assay
[45] = target: Proto-oncogene tyrosine-protein kinase receptor Ret (Homo sapiens) (UniProt P07949); assay: Inhibition of RET at 10 uM
[46] = target: Cyclin-dependent kinase 2/cyclin A (Homo sapiens) (UniProt P24941+P20248+P78396); assay: Inhibition of CDK2/cyclin A at 10 uM; assay type: protein-complex assay
[47] = target: Insulin receptor (Homo sapiens) (UniProt P06213); assay: Inhibition of INSR at 10 uM

T1 sequence (P28482 whole entry): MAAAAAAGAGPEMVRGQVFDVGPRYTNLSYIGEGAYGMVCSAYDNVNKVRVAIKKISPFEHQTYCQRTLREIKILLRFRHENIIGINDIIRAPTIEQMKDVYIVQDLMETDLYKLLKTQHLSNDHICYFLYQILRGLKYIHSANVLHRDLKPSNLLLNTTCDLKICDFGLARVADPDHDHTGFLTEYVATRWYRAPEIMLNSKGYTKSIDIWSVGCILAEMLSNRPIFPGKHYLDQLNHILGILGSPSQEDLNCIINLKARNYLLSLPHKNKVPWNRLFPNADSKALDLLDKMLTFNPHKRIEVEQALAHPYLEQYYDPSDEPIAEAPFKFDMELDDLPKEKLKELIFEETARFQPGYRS
T2 sequence (P53779 whole entry): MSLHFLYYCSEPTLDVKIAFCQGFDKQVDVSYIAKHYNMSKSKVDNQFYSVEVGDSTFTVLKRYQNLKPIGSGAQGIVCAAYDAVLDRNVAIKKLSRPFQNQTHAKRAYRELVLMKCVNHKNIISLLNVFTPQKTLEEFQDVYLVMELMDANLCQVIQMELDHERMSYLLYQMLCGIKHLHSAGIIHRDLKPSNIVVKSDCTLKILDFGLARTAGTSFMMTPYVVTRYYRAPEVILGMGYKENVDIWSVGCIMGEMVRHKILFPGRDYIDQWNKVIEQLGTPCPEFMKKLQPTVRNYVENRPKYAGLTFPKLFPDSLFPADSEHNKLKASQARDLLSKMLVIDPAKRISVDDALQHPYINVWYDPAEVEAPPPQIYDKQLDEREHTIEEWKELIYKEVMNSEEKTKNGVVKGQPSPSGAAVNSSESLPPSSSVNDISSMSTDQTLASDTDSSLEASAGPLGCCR
Mitogen-activated protein kinase 14, sequence (Q16539 whole entry): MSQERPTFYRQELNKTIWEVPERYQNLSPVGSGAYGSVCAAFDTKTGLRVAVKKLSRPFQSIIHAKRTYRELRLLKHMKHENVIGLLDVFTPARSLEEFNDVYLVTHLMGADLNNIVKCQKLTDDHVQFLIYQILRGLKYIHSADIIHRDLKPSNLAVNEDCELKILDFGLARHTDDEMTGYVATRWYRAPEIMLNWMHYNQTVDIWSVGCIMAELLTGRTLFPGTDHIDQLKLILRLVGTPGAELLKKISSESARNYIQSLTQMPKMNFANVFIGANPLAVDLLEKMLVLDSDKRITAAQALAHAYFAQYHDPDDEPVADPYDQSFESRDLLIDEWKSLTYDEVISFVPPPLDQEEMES
Mitogen-activated protein kinase 8, sequence (P45983 whole entry): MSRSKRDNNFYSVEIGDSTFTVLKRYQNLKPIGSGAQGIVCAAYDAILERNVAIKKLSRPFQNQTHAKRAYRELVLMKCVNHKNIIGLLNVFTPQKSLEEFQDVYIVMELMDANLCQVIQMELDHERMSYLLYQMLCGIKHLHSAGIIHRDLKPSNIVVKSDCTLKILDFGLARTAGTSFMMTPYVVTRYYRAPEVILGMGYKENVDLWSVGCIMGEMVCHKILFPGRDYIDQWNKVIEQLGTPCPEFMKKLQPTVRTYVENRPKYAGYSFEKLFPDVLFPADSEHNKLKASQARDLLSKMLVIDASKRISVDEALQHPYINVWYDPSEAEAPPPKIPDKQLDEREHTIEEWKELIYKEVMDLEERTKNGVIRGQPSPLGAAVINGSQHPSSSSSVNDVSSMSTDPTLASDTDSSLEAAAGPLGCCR
Mitogen-activated protein kinase 9, sequence (P45984 whole entry): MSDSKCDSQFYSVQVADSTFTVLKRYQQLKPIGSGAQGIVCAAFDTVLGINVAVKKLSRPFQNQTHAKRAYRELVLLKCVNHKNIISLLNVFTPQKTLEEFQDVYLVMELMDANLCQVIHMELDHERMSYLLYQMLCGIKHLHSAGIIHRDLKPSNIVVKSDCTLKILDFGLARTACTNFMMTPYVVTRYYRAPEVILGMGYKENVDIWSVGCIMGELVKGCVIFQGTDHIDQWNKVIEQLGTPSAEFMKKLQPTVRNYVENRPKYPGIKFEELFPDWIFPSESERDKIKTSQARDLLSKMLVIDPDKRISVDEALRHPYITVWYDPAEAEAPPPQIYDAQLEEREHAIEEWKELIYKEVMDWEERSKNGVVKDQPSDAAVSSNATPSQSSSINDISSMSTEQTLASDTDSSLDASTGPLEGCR
Cyclin-dependent kinase 5/CDK5 activator 1 (Homo sapiens), sequence (Q00535 whole entry): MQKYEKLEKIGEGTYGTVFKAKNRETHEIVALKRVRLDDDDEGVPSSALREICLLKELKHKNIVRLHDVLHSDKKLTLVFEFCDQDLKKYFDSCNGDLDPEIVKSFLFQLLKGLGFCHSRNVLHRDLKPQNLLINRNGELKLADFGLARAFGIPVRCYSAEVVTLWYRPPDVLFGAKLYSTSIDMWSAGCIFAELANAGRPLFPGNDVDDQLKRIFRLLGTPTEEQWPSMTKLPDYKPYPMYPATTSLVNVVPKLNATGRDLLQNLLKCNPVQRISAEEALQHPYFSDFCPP
Cyclin-dependent kinase 5/CDK5 activator 1 (Homo sapiens), sequence (Q15078 99-307 partner limits assumed): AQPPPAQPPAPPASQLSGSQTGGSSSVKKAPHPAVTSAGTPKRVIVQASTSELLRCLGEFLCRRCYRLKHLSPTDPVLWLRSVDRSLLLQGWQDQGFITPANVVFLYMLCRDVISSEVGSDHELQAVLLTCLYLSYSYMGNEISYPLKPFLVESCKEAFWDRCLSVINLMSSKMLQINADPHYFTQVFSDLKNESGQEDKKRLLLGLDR
Rho-associated protein kinase 2 (Homo sapiens), sequence (O75116 whole entry, looked up): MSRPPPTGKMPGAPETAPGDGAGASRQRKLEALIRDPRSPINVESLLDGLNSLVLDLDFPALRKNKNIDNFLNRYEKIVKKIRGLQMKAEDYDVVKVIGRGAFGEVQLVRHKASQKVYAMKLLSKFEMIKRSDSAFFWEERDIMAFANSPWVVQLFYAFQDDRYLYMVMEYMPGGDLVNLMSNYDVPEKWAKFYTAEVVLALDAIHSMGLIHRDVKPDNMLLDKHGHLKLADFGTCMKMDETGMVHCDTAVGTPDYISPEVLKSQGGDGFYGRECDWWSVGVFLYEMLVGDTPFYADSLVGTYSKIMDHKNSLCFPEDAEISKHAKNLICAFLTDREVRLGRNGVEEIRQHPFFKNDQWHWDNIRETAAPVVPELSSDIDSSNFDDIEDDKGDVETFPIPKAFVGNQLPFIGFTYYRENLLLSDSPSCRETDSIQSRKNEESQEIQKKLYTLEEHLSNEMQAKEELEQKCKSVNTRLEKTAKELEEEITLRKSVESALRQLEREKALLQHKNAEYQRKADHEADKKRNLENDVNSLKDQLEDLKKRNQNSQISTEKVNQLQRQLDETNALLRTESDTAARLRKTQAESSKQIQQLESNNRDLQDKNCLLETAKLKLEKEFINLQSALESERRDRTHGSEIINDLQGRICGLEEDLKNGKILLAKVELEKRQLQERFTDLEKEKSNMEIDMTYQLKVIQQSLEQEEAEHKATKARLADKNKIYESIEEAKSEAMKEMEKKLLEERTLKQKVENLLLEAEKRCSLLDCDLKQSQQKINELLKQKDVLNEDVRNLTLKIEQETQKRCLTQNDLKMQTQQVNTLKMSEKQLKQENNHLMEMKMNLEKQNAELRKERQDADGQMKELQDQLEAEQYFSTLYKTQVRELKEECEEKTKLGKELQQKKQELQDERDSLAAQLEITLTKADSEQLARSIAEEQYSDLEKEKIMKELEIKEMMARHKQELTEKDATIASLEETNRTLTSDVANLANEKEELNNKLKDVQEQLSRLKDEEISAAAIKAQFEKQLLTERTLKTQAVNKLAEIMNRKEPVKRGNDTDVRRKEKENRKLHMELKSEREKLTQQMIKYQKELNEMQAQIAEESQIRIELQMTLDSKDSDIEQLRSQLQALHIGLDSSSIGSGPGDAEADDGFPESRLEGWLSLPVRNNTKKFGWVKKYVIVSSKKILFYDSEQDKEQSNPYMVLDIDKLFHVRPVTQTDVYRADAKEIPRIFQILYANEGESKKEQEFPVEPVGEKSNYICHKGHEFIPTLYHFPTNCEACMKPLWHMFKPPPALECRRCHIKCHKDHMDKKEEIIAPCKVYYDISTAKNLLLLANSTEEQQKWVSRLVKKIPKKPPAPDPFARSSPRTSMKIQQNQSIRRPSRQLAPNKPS
Dual specificity protein kinase TTK (Homo sapiens), sequence (P33981 whole entry): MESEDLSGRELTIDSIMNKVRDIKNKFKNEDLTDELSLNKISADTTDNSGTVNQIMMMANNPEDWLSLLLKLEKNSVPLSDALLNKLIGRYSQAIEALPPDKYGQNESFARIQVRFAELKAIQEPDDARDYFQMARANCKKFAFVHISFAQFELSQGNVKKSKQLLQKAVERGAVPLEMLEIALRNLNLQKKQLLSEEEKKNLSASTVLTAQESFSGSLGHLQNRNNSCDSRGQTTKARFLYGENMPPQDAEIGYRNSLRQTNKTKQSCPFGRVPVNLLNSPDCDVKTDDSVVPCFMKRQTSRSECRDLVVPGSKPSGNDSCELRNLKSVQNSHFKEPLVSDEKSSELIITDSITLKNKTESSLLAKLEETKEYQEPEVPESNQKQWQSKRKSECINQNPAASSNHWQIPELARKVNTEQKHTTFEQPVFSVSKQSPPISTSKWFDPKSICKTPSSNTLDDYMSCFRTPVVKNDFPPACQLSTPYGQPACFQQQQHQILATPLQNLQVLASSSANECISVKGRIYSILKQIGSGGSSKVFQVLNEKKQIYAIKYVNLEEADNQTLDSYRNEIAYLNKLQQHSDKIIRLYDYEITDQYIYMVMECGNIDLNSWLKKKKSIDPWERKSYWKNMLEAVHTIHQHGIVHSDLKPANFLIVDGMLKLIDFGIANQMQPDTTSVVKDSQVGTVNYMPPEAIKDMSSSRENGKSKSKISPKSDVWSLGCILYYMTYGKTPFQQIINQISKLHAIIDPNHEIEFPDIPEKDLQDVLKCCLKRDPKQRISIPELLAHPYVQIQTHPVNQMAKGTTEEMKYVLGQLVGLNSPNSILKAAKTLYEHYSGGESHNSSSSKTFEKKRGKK

- IC50 [1]: 710 nM
- IC50 [2]: 2600 nM
- IC50 [3]: 24000 nM
- Ratio [4]: 5
- IC50 [5]: > 50000 nM
- IC50 [6]: 820 nM
- remaining at 0.5 h [7]: 15%
- remaining at 0.5 h [8]: 14%
SMILES: O=C(Cc1cccc2cnccc12)Nc1scnc1-c1ncn[nH]1

- IC50 [1]: 140 nM
- IC50 [2]: 940 nM
- IC50 [3]: > 50000 nM
- solubility [9]: 90 µM
- Ratio [4]: 1.1
- IC50 [5]: > 50000 nM
- IC50 [6]: 160 nM
- remaining at 0.5 h [7]: 1%
- Papp A→B at 2 h [10]: 26.1 ×10⁻⁶ cm/s
- remaining at 0.5 h [8]: 4%
SMILES: O=C(Cc1cccc2cnccc12)Nc1ccsc1-c1cscn1

- IC50 [1]: 1700 nM
- IC50 [2]: 5300 nM
- IC50 [3]: > 50000 nM
- Ratio [4]: 0.8
- IC50 [5]: > 50000 nM
- IC50 [6]: 1600 nM
- remaining at 0.5 h [7]: 11%
- remaining at 0.5 h [8]: 41%
SMILES: COC(=O)c1ncsc1NC(=O)Cc1cccc2cnccc12

- IC50 [1]: 410 nM
- IC50 [2]: 2000 nM
- IC50 [3]: > 50000 nM
- Ratio [4]: 0.73
- IC50 [5]: > 50000 nM
- IC50 [6]: 470 nM
- remaining at 0.5 h [7]: 3%
- remaining at 0.5 h [8]: 2%
SMILES: O=C(Cc1cccc2cnccc12)Nc1scnc1-c1cnccn1

- Inihibition [11]: 8%
- Inihibition [12]: 6%
- Inihibition [13]: 6%
- Inihibition [14]: 7%
- Inihibition [15]: 3%
- Inihibition [16]: 6%
- Inihibition [17]: 13%
- Inihibition [18]: 8%
- IC50 [1]: 48 nM
- Inihibition [19]: 9%
- IC50 [2]: 470 nM
- Inihibition [20]: 69%
- Inihibition [21]: 5%
- Inihibition [22]: -4%
- Inihibition [23]: 5%
- Inihibition [24]: 31%
- Inihibition [25]: 27%
- Inihibition [26]: 4%
- Inihibition [27]: 24%
- Inihibition [28]: 14%
- IC50 [3]: > 50000 nM
- Inihibition [29]: 37%
- Inihibition [30]: 2%
- Ratio [4]: 1.9
- Inihibition [31]: 18%
- IC50 [5]: > 50000 nM
- Inihibition [32]: 33%
- Inihibition [33]: 7%
- Inihibition [34]: 21%
- Inihibition [35]: 16%
- IC50 [6]: 77 nM
- Inihibition [36]: 9%
- Inihibition [37]: 4%
- Inihibition [38]: 16%
- remaining at 0.5 h [7]: 50%
- Inihibition [39]: 17%
- remaining at 0.5 h [8]: 79%
- Inihibition [40]: 85%
- Inihibition [41]: 4%
- Inihibition [42]: 8%
- Inihibition [43]: 7%
- Inihibition [44]: 9%
- Inihibition [45]: 21%
- Inihibition [46]: 9%
- Inihibition [47]: 3%
SMILES: O=C(Cc1cccc2cnccc12)Nc1scnc1-c1cscn1

- IC50 [1]: 23900 nM
- IC50 [2]: > 50000 nM
- IC50 [3]: > 50000 nM
- IC50 [5]: > 50000 nM
- IC50 [6]: 31000 nM
- remaining at 0.5 h [7]: 1%
- Papp A→B at 2 h [10]: 7 ×10⁻⁶ cm/s
- remaining at 0.5 h [8]: 49%
SMILES: COc1ccc(CC(=O)Nc2ccsc2-c2cn(C)cn2)cc1

- IC50 [1]: 270 nM
- IC50 [2]: 710 nM
- IC50 [3]: > 50000 nM
- solubility [9]: > 100 µM
- Ratio [4]: 4.2
- IC50 [6]: 560 nM
- remaining at 0.5 h [7]: 23%
- Papp A→B at 2 h [10]: 6 ×10⁻⁶ cm/s
- remaining at 0.5 h [8]: 67%
SMILES: O=C(Cc1cccc2ncccc12)Nc1ccsc1-c1nnc[nH]1
